Data reported in ChEMBL document CHEMBL4020708, “Studies of CDK 8/19 inhibitors: Discovery of novel and selective CDK8/19 dual inhibitors and elimination of their CYP3A4 time-dependent inhibition potential” (Bioorg Med Chem, 2017).
≈ marks a conversion by molar mass, not a printed value.

What was measured:
[1] = Solubility of the compound at pH 6.8; type: physicochemical; conditions: buffer
How it was run: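 Compound added from DMSO solution to JP 2nd disintegration fluid (pH 6.8) and incubated. Precipitate removed by filtration, and filtrate concentration measured by plate reader or HPLC.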

[2] = target: Cyclin-dependent kinase 8 (Homo sapiens, UniProt P49336); assay: Inhibition of CDK8 in human SW480 cells assessed as reduction in IFN-gamma induced STAT1 phosphorylation at Ser727 residues preincubated for 2 hrs followed by IFN-gamma addition measured after 1 hr by In-cell western assay; type: cell-based
How it was run: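 SW480 cells kept in L-15 with 10% FBS at 37 °C and plated at 6000 cells/well overnight. Compound applied 2 h, then 10 ng/mL IFN-γ for 1 h. Cells fixed, permeabilized and blocked, then probed overnight at 4 °C with anti-pSTAT1 Ser727. IRDye 800CW secondary plus DRAQ5 for DNA, Odyssey imaging.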

CYP3A4 = CYP3A4 (Homo sapiens, UniProt P08684); assay: Time-dependent inhibition of CYP3A4 in human liver microsomes assessed as reduction in testosterone to 6beta-hydroxytestosterone conversion by measuring remaining activity at 30 uM preincubated for 60 mins followed by testosterone addition measured after 20 mins in presence of NADPH by UPLC analysis relative to control; type: ADME; conditions: probe testosterone (6beta-hydroxylation), read-out: Activity
How it was run: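 Compound at 30 μM preincubated with human liver microsomes in phosphate buffer pH 7.4 at 37 °C for 0 or 60 min with an NADPH-generating system. Testosterone then added for 20 min, and 6β-hydroxytestosterone measured by UPLC. Activity expressed as % of DMSO control; % remaining taken after 60 min preincubation.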

CDK8/Cyclin C = CDK8/Cyclin C (Homo sapiens, UniProt P49336); assay: Inhibition of kinase tracer 236 binding to full length N terminal GST-tagged human CDK8 (1 to 464 end residues) /CycC ( 1 to 283 end residues) expressed in baculovirus expression system after 60 min by TR-FRET assay
How it was run: (§1)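 TR-FRET ligand displacement using 20 nM GST-CDK8/CycC or GST-CDK19/CycC, 20 nM Kinase Tracer 236 and Tb-anti-GST antibody. Buffer 25 mM HEPES, 10 mM MgCl₂, 2 mM DTT, 0.01% Tween-20. Incubated 60 min at rt.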

Plasma = assay: Drug level in mouse plasma treated with (E)-3-(4-(1-Methyl-1H-pyrazol-4-yl)pyridin-3-yl)-N-(4-(morpholinomethyl)phenyl)acrylamide at 1 mg/kg, po administered as cassette dose measured up to 8 hrs by LC/MS/MS analysis; type: ADME, organism-based; conditions: in vivo
How it was run: (§2)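 Cassette dosing to non-fasted mice, 1 mg/kg po (0–8 h). Plasma obtained from blood by centrifugation, deproteinized with acetonitrile, centrifuged, and the supernatant analysed by LC/MS/MS.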

[3] = Total clearance in mouse at 1 mg/kg, po administered as cassette dose measured up to 8 hrs by LC/MS/MS analysis; type: ADME, organism-based; conditions: in vivo
[4] = AUC (0 to 8 hrs) in mouse at 1 mg/kg, po administered as cassette dose by LC/MS/MS analysis; type: ADME, organism-based; parameters: time < 8 hr, dose 1 mg/kg, route oral; conditions: in vivo; how it was run: as §2
[5] = MRT in mouse at 1 mg/kg, po administered as cassette dose measured up to 8 hrs by LC/MS/MS analysis; type: ADME, organism-based; conditions: in vivo; how it was run: as §2
Liver [6] = assay: Intrinsic clearance in mouse liver microsomes at 1 umol/L after 15 to 30 mins in presence of NADPH by LC/MS/MS analysis; type: ADME, microsome; conditions: 1 µM
How it was run: (§3)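 Human or mouse liver microsomes at 0.2 mg/mL protein in 50 mmol/L phosphate buffer pH 7.4 with 1 μmol/L compound. Reaction started with an NADPH-generating system and stopped at 15 and 30 min with acetonitrile. LC/MS/MS readout. Intrinsic clearance taken as initial metabolic velocity (slope of concentration-time) divided by compound concentration.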

Liver [7] = assay: Intrinsic clearance in human liver microsomes at 1 umol/L after 15 to 30 mins in presence of NADPH by LC/MS/MS analysis; type: ADME, microsome; conditions: 1 µM; how it was run: as §3
[8] = Oral bioavailability in mouse at 1 mg/kg administered as cassette dose measured up to 8 hrs by LC/MS/MS analysis; type: ADME, organism-based; conditions: in vivo
How it was run: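 Bioavailability from mouse cassette dosing, 0.1 mg/kg iv and 1 mg/kg po, non-fasted animals. Plasma was deproteinized with acetonitrile and compound quantified by LC/MS/MS.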

[9] = Cmax in mouse at 1 mg/kg, po administered as cassette dose measured up to 8 hrs by LC/MS/MS analysis; type: ADME, organism-based; parameters: dose 1 mg/kg, route oral; conditions: in vivo; how it was run: as §2
[10] = target: Cyclin-C/Cyclin-dependent kinase 19 (Homo sapiens, UniProt Q9BWU1); assay: Inhibition of kinase tracer 236 binding to GST-tagged CDK19/CycC (unknown origin) after 60 min by TR-FRET assay; type: protein-complex assay; how it was run: as §1
Sequence of Cyclin-C/Cyclin-dependent kinase 19 (Q9BWU1 whole entry): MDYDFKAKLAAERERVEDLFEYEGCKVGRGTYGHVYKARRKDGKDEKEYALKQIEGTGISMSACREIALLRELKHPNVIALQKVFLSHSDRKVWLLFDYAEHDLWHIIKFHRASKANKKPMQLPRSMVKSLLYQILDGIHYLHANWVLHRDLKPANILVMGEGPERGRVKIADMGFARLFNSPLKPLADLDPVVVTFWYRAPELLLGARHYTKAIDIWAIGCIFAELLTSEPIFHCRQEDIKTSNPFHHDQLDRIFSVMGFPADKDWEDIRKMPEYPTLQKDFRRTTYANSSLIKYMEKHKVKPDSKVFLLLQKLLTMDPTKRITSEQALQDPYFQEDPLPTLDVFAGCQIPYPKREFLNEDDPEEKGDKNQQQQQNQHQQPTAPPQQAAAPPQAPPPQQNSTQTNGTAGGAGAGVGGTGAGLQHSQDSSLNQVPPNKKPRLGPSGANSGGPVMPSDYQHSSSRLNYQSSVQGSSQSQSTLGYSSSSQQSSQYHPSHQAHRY
Sequence of Cyclin-C/Cyclin-dependent kinase 19 (P24863 whole entry, further chain): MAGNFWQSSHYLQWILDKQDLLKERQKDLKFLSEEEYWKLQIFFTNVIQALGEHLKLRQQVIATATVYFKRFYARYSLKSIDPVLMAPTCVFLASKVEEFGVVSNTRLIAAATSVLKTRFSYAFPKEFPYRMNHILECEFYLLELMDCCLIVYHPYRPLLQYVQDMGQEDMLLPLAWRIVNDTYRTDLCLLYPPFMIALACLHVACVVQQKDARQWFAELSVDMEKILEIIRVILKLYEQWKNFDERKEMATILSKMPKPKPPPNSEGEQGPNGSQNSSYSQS

Sequence of CDK8/Cyclin C (P49336 whole entry): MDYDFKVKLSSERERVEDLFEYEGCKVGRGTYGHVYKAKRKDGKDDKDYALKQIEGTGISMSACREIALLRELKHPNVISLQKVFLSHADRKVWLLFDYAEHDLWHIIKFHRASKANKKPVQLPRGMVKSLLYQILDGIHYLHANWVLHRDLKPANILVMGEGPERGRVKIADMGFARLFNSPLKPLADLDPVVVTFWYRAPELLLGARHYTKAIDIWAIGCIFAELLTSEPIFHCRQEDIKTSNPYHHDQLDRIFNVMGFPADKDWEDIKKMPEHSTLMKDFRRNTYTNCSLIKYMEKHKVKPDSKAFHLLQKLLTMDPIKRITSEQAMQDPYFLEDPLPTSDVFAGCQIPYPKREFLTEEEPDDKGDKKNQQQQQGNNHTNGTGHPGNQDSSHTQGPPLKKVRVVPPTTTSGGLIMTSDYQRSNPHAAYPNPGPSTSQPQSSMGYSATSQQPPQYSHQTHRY
Sequence of CDK8/Cyclin C (P24863 whole entry, further chain): as the sequence (P24863 whole entry, further chain) above
Sequence of Cyclin-dependent kinase 8 (P49336 whole entry): as the sequence (P49336 whole entry) above
Sequence of CYP3A4 (P08684 whole entry): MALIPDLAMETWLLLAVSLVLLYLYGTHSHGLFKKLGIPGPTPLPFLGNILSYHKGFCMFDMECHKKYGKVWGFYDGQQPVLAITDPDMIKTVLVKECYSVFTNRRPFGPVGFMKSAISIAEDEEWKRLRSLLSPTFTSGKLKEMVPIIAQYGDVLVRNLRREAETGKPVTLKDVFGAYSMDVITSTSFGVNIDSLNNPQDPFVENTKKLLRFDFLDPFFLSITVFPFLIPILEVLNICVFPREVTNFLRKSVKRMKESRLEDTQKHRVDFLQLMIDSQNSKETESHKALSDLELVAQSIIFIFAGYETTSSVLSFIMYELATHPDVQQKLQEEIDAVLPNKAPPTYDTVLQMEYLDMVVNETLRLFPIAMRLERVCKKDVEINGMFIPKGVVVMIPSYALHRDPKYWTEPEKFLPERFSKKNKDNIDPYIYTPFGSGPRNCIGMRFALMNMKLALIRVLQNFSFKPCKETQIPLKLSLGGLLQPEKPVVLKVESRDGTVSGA

Row | Compound | EC50 [2] | activity at 20 min, 30 µM (CYP3A4) | IC50 (CDK8/Cyclin C) | further results
1 | Cn1cc(-c2ccncc2/C=C/C(=O)Nc2ccc(CN3CC4CC3CO4)cc2)cn1 (stereo unspecified) | 19 nM | 100% | 16 nM | solubility [1]: > 82 µg/mL
2 | CC1CN(Cc2ccc(NC(=O)/C=C/c3cnccc3-c3cnn(C)c3)cc2)CCO1 (stereo unspecified) | 16 nM | 84% | 6.7 nM | 
3 | COc1ccc(-c2ccncc2/C=C/C(=O)Nc2ccc(CN3CCOCC3)cc2)s1 | 97 nM |  | 28 nM | 
4 | O=C(/C=C/c1cnccc1-c1cnn(C2CC2)c1)Nc1ccc(CN2CC3CC(C2)O3)cc1 | 5.5 nM | 108% | 6.7 nM | solubility [1]: 60 µg/mL (≈ 136 µM)
5 | Cn1cnc2ccc(-c3ccncc3/C=C/C(=O)Nc3ccc(CN4CCOCC4)cc3)cc21 | 2.4 nM |  | 2.5 nM | 
6 | O=C(/C=C/c1cnccc1-c1cnn(CC(F)(F)F)c1)Nc1ccc(CN2CCOCC2)cc1 | 150 nM |  | 28 nM | 
7 | Cn1cc(-c2ccncc2/C=C/C(=O)Nc2ccc(CN3CCOCC3=O)cc2)cn1 |  |  |  | Drug metabolism (Plasma): Metabolite_Detected
8 | O=C(/C=C/c1cnccc1-c1cncs1)Nc1ccc(CN2CCOCC2)cc1 | 140 nM |  | 41 nM | 
9 | O=C(/C=C/c1cnccc1-c1cnn(Cc2ccccc2)c1)Nc1ccc(CN2CCOCC2)cc1 | 28 nM |  | 4.5 nM | CL/F [3]: 96.1 mL/min/kg; AUC(0-t) at 8 h [4]: 26.9 ng·h/mL; MRT [5]: 1.2 h; intrinsic clearance (Liver [6]): 118 µL/min/mg; microsomal intrinsic clearance (Liver [7]): 78 µL/min/mg; bioavailability [8]: 15.5%; Cmax [9]: 15.7 ng/mL
10 | O=C(/C=C/c1cncc(F)c1-c1cnn(C2CC2)c1)Nc1ccc(CN2CCOCC2)cc1 | 2.3 nM | 46% | 6.5 nM | 
11 | Cn1cnc2cc(-c3ccncc3/C=C/C(=O)Nc3ccc(CN4CCOCC4)cc3)ccc21 | > 10000 nM |  | 4800 nM | 
12 | Cn1cc(-c2cc(N)ncc2/C=C/C(=O)Nc2ccc(CN3CCOCC3)cc2)cn1 | 1300 nM |  | 990 nM | 
13 | Cn1cc(-c2cc[n+]([O-])cc2/C=C/C(=O)Nc2ccc(CN3CCOCC3)cc2)cn1 |  |  |  | Drug metabolism (Plasma): Metabolite_Detected
14 | Cn1cc(-c2ccncc2/C=C/C(=O)Nc2ccc3c(c2)CCN(CC(F)(F)F)C3)cn1 | 7 nM | 91% | 4.5 nM | solubility [1]: > 81 µg/mL
15 | NC(=O)c1ccc(-c2ccncc2/C=C/C(=O)Nc2ccc(CN3CCOCC3)cc2)s1 | 690 nM |  | 8.3 nM | 
16 | O=C(/C=C/c1cnccc1-c1cnsc1)Nc1ccc(CN2CCOCC2)cc1 | 110 nM |  | 27 nM | 
17 | O=C(CCc1cnccc1-c1cnn(C2CC2)c1)Nc1ccc(CN2CCOCC2)cc1 | 130 nM | 59% | 29 nM | IC50 [10]: 41 nM
18 | CC1COCCN1Cc1ccc(NC(=O)/C=C/c2cnccc2-c2cnn(C)c2)cc1 (stereo unspecified) | 27 nM | 59% | 20 nM | solubility [1]: > 75 µg/mL

Row | Compound | EC50 [2] | activity at 20 min, 30 µM (CYP3A4) | IC50 (CDK8/Cyclin C) | further results
19 | Cn1cc(-c2ccncc2/C=C/C(=O)Nc2ccc(CNCCO)cc2)cn1 |  |  |  | Drug metabolism (Plasma): Metabolite_Detected
20 | O=C(/C=C/c1cnccc1-c1ccc2[nH]cnc2c1)Nc1ccc(CN2CCOCC2)cc1 | 10 nM |  | 1.5 nM | 
21 | Cn1cc(-c2ccncc2/C=C/C(=O)Nc2ccccc2)cn1 | 110 nM | 97% | 51 nM | solubility [1]: 26 µg/mL (≈ 85.4 µM)
22 | Cn1cc(-c2ccncc2/C=C/C(N)=O)cn1 | > 10000 nM |  | > 10000 nM | 
23 | O=C(/C=C/c1cnccc1-c1cnn(C2CC2)c1)Nc1ccc2c(c1)CCN(CC(F)(F)F)C2 | 14 nM | 88% | 7.1 nM | solubility [1]: 3.9 µg/mL (≈ 8.34 µM)
24 | Cn1cc(-c2ccncc2CCC(=O)Nc2ccc(CN3CCOCC3)cc2)cn1 | 95 nM | 71% | 41 nM | IC50 [10]: 50 nM
25 | Cn1cc(-c2c(F)cncc2/C=C/C(=O)Nc2ccc(CN3CCOCC3)cc2)cn1 | 3.6 nM | 60% | 5.2 nM | 
26 | O=C(/C=C/c1cnccc1-c1cn[nH]c1)Nc1ccc(CN2CCOCC2)cc1 | 21 to 370 nM |  | 0.54 to 80 nM | Drug metabolism (Plasma): Metabolite_Detected; intrinsic clearance (Liver [6]): 6.7 µL/min/mg; microsomal intrinsic clearance (Liver [7]): 5.1 µL/min/mg; IC50 [10]: 100 nM
27 | COc1ncc(-c2ccncc2/C=C/C(=O)Nc2ccc(CN3CCOCC3)cc2)s1 | 12 nM |  | 8.1 nM | 
28 | Cn1cc(-c2ccncc2/C=C/C(=O)Nc2ccc(CN3C4CCC3COC4)cc2)cn1 | 17 nM | 99% | 6.3 nM | 
29 | Cn1cc(-c2ccncc2/C=C/C(=O)Nc2ccc(CN3CCC(F)(F)C3)cc2)cn1 | 17 nM | 69% | 6.2 nM | solubility [1]: 33 µg/mL (≈ 77.9 µM)
30 | Cn1cc(-c2ccncc2/C=C/C(=O)Nc2ccc(CN3CC(F)(F)C3)cc2)cn1 | 84 nM | 98% | 11 nM | solubility [1]: 44 µg/mL (≈ 107 µM)
31 | O=C(/C=C/c1cnccc1-c1cnn(C2CC2)c1)Nc1ccc(CN2CCOCC2)cc1 | 11 nM | 54% | 6.4 nM | CL/F [3]: 25.4 mL/min/kg; AUC(0-t) at 8 h [4]: 340 ng·h/mL; MRT [5]: 1.5 h; intrinsic clearance (Liver [6]): 64 µL/min/mg; microsomal intrinsic clearance (Liver [7]): 25 µL/min/mg; IC50 [10]: 7.6 nM; bioavailability [8]: 51.2%; Cmax [9]: 208 ng/mL
32 | O=C(/C=C/c1cnccc1-c1cnn(C2CC2)c1)Nc1ccc(CN2CC3CC2CO3)cc1 (stereo unspecified) | 3.1 nM | 101% | 9.6 nM | solubility [1]: > 92 µg/mL
33 | O=C(/C=C/c1cnccc1-c1cnn(C(F)F)c1)Nc1ccc(CN2CCOCC2)cc1 | 11 to 50 nM |  | 6.4 to 24 nM | 
34 | Cn1cc(-c2ccnc(O)c2/C=C/C(=O)Nc2ccc(CN3CCOCC3)cc2)cn1 | > 10000 nM | 89% | > 10000 nM | 
35 | Cn1cc(-c2ccncc2/C=C/C(=O)Nc2ccc3c(c2)CN(CC(F)(F)F)CC3)cn1 | 8.4 nM | 22% | 3.2 nM | solubility [1]: 8.9 µg/mL (≈ 20.2 µM)
